Measurements published in ChEMBL document CHEMBL3044975, “Hybrid ubiquinone: novel inhibitor of mitochondrial complex I” (Biochim Biophys Acta, 2002).

What was measured:
[1] = target: T1, NADH-ubiquinone oxidoreductase chain 1 (Bos taurus, UniProt P03887); test: Inhibition of Bos taurus (bovine) mitochondrial complex 1 assessed as reduction in enzyme activity by NADH-DB oxidoreductase assay
[2] = target: T1, NADH-ubiquinone oxidoreductase chain 1; test: Inhibition of Bos taurus (bovine) mitochondrial complex 1 assessed as reduction in enzyme activity by NADH-DU oxidoreductase assay
Summary of the method: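 Bovine heart submitochondrial particles (SMP) at 30 µg protein/ml. 50 µM decyl ubiquinone is the acceptor. SMP are preincubated with the HU for 5 min, then 50 µM NADH is added. NADH oxidation is read at 340 nm, 30 °C. IC50 from two independent experiments.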

T1 sequence (P03887 whole entry): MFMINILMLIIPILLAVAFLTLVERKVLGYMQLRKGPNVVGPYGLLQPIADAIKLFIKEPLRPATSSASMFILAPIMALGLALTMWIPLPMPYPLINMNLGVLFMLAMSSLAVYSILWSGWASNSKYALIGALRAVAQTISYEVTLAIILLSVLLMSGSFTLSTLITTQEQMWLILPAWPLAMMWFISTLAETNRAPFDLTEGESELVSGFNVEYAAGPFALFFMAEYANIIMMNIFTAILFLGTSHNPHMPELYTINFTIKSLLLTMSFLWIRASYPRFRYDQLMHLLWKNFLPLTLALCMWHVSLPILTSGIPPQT

With `COC1=C(OC)C(=O)C(CCN(C)C(=O)c2ccc(Oc3ccc(C(C)(C)C)cc3)cc2)=C(C)C1=O` the IC50 [1] was 470 nM and the IC50 [2] was 760 nM.

`CCCCCCCCCCC(=O)N(C)CC1=C(C)C(=O)C(OC)=C(OC)C1=O` showed an IC50 [1] of 11800 nM and an IC50 [2] of 6200 nM.

Work on `COC1=C(OC)C(=O)C(CCCCCCN(C)C(=O)c2ccc(Oc3ccc(C(C)(C)C)cc3)cc2)=C(C)C1=O` yielded an IC50 [1] of 1100 nM and an IC50 [2] of 610 nM.

`CCN(CC1=C(C)C(=O)C(OC)=C(OC)C1=O)C(=O)c1ccc(Oc2ccc(C(C)(C)C)cc2)cc1` gave an IC50 [1] of 370 nM and an IC50 [2] of 630 nM.

Compound `COC1=C(OC)C(=O)C(CC(=O)N(C)c2ccc(Oc3ccc(C(C)(C)C)cc3)cc2)=C(C)C1=O` has an IC50 [1] of 1800 nM and an IC50 [2] of 2000 nM.

`CCCCc1ccc(Oc2ccc(C(=O)N(C)CC3=C(C)C(=O)C(OC)=C(OC)C3=O)cc2)cc1` showed an IC50 [1] of 970 nM and an IC50 [2] of 840 nM.

Compound `COC1=C(OC)C(=O)C(CNC(=O)c2ccc(Oc3ccc(C(C)(C)C)cc3)cc2)=C(C)C1=O` has an IC50 [1] of 340 nM and an IC50 [2] of 530 nM.

`C/C=C(\C)[C@H](O)[C@H](C)/C=C(C)/C=C/C/C(C)=C/Cc1nc(OC)c(OC)c(O)c1C` [PIERICIDIN A] gave an IC50 [1] of 3 nM.

`COC1=C(OC)C(=O)C(CN(C)C(=O)c2ccc(Oc3ccc(C(C)(C)C)cc3)cc2)=C(C)C1=O` gave an IC50 [1] of 77 nM and an IC50 [2] of 88 nM.

In the case of `CN(C)C(=O)c1ccc(Oc2ccc(C(C)(C)C)cc2)cc1`, the IC50 [1] is reported as 650 nM.
